Experimental data from different studies.
Protocols differ between the studies behind these lines.
Target: Serine/threonine-protein kinase PLK2 (PLK2, Homo sapiens, UniProt Q9NYY3)

Cc1cc(NC(=O)c2cccc3cc(-c4cccc5[nH]nc(N)c45)ccc23)ccc1F — activity vs control (enzyme activity; inhibitor; 0.1 µM): 91%
CN(C)c1nccc(-c2cnc3ncccn23)n1 — remaining binding (binding; 1 µM): 66%
CO[C@H]1CC[C@H](CNc2ccc(S(=O)(=O)NC(=O)c3ccc(N4CCN(CC5=C(c6ccc(Cl)cc6)CC(C)(C)CC5)CC4)cc3Oc3cnc4[nH]ccc4c3)cc2[N+](=O)[O-])CC1 — remaining binding (cell-free assay; competition with immobilised ligand; 1 µM): 100%
CC(C)(C)c1nc(-c2cccc(NS(=O)(=O)c3c(F)cccc3F)c2F)c(-c2ccnc(N)n2)s1 — remaining activity (enzyme activity; inhibitor; radiometric; 1 µM): 94%
CN1CC(Oc2cnc(C#N)cc2-c2ccn3nc(NC(=O)C4CC4)cc3c2)C1 — inhibition (enzyme activity; inhibitor; 1 µM): 1%
O=C1NC(=O)c2cc(Nc3ccc(F)cc3)c(Nc3ccc(F)cc3)cc21 — remaining signal (cell-free assay; 0.5 µM): 99.6%
CNC(=O)c1cc(Oc2ccc(NC(=O)Nc3ccc(Cl)c(C(F)(F)F)c3)cc2)ccn1 — inhibition (enzyme activity; inhibitor; 0.3 µM): -1%
Cc1cnc(NC2CCOCC2)nc1-n1cnc(C(=O)NC(CN)c2cc(F)cc(Cl)c2)c1 (stereo not drawn) — remaining activity (enzyme activity; inhibitor; radiometric; 1 µM): 69%
CC(=O)C1=C(C)N(c2cccc(C(F)(F)F)c2)C(=O)N[C@@H]1c1ccc(C#N)nc1 — remaining binding (cell-free assay; competition with immobilised ligand; 1 µM): 97.8%
Cc1ccc(Nc2nccc(N(C)c3ccc4c(C)n(C)nc4c3)n2)cc1S(N)(=O)=O — inhibition (enzyme activity; inhibitor; 0.3 µM): -15%
COc1cc(-c2cn(C3CCc4ccccc4N(CC(F)(F)F)C3=O)nn2)ccc1-n1ccc(C)n1 (stereo not drawn) — remaining binding (cell-free assay; competition with immobilised ligand; 1 µM): 100%
CCN(CC)CCNC(=O)c1c(C)[nH]c(/C=C2\C(=O)Nc3ccc(F)cc32)c1C — inhibition (enzyme activity; inhibitor; 10 µM): 6%
CCOc1cc(-c2nncn2C)ccc1Nc1ncc2cc(C)nc(NCC(C)(C)C)c2n1 — inhibition (enzyme activity; inhibitor; FRET; 1 µM): < 15%
N#CCCc1ccc2c(c1)-c1[nH]c3ccc([N+](=O)[O-])cc3c1CC(=O)N2 — remaining signal (cell-free assay; 0.5 µM): 99%
O=C(Nc1cnn(-c2csc(C(=O)NC3COC3)c2)c1)Nc1ccccc1Cl — remaining activity (enzyme activity; inhibitor; 5 µM): 86%
CCCCN(CCCC)C(=O)CN1C[C@@H](c2cc(OC)c3c(c2)OCO3)[C@H](C(=O)O)[C@H]1CC(C)(C)CCC — remaining binding (cell-free assay; competition with immobilised ligand; 1 µM): 98.4%
COc1cc2ncnc(Nc3ccc(Oc4ccccc4)c(C)c3C)c2cc1OC — inhibition (enzyme activity; inhibitor; 1 µM): 1%
CCCS(=O)(=O)Nc1ccc(F)c(C(=O)c2c[nH]c3ncc(-c4ccc(Cl)cc4)cc23)c1F — inhibition (enzyme activity; inhibitor; 1 µM): < 10%
C[C@H](c1ccnc(Nc2nc3ccc(-c4cc(N(C)C)ncn4)cc3[nH]2)c1)N1CCN(C(=O)CC(F)(F)F)CC1 — remaining binding (cell-free assay; competition with immobilised ligand; 0.1 µM): 100%
Nc1ncnc2occ(-c3ccc(NC(=O)Nc4cc(C(F)(F)F)ccc4F)cc3)c12 — remaining signal (cell-free assay; inhibitor; 20 µM): 0.1%
CO[C@@H](C)c1c(Nc2ccc([C@@H](N(C)C(=O)C3CCS(=O)(=O)CC3)C(F)(F)F)cc2)cnc2cc(Cl)nn12 — remaining binding (cell-free assay; competition with immobilised ligand; 1 µM): 100%
O=C(Nc1cnn(-c2csc(C(=O)NC3COC3)c2)c1)Nc1c(F)cccc1Cl — remaining activity (enzyme activity; inhibitor; 5 µM): 100%
COc1cccc(CNC(=O)c2nc3scc(COCc4ccc(C(=O)O)cc4)c3c(=O)[nH]2)c1 — remaining binding (cell-free assay; competition with immobilised ligand; 1 µM): 56.7%
Cc1ccc(NC(=O)c2ccc(CN3CCN(C)CC3)cc2)cc1Nc1nc(-c2cccnc2)cs1 — remaining signal (cell-free assay; 0.5 µM): 97.9%
